Source: PubChem
Shown are actives, neighbours in structure and some others; about 2.9% of the full set was active somewhere.
DDE Tn6 FP inh: inhibitors of Tn6 peptide binding to fibrin DD(E), primary screen, biochemical, fluorescence polarization, human fibrin, Tn6 probe. Fibrin DD(E) TRITC-Tn6 fluorescence polarization displacement. inhibition, % at 8.3 µM. 370,000 tested, 0.21% active;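 active means inhibition above a per-campaign cutoff: mean of compounds within control limits plus 3 SD, cut at about 15% in these data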
CendR NRP1 mod: modulators of CendR peptide binding to NRP-1, primary screen, biochemical, fluorescence polarization, uHTS | FAM-RPARPAR peptide binding to NRP-1 | 360,000 tested, 0.85% active | inhibition, % at 25 µM | Neuropilin-1 (Homo sapiens), O14786 | AID 602438, 2012;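 active means inhibition or corrected inhibition above about 18%, plus a signal ratio from 0.5 to 1.5, limit read from the data, passing the limit was not always enough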
Target sequence (O14786 whole entry, looked up): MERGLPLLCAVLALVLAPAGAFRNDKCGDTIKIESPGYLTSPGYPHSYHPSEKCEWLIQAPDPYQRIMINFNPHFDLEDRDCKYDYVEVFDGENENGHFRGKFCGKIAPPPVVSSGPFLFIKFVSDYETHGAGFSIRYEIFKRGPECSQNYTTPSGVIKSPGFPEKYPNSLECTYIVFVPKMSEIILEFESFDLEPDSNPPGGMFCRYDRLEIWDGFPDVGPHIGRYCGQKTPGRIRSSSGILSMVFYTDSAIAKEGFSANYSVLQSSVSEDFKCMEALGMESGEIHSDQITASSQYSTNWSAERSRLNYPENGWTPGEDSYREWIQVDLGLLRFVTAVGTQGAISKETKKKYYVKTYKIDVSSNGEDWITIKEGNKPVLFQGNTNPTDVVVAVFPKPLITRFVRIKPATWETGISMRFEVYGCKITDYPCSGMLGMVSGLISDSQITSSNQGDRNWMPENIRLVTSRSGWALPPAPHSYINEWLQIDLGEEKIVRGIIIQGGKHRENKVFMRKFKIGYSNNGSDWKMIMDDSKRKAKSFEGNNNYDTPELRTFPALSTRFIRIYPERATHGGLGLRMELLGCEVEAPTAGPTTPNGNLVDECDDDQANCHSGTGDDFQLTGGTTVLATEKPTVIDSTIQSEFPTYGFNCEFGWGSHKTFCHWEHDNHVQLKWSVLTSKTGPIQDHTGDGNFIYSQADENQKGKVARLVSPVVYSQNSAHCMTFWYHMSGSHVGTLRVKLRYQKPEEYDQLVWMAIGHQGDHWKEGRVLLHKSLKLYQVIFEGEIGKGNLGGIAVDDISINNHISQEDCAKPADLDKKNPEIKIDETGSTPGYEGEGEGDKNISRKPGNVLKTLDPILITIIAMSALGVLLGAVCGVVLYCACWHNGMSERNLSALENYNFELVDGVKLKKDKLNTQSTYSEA
DDE Tn7 FP inh: inhibitors of Tn7 peptide binding to fibrin DD(E), primary screen, biochemical, fluorescence polarization, human fibrin, Tn7 probe | FP displacement of FITC-Tn7 peptide from fibrin DD(E); 0% = median of compound wells per plate | inhibition, % at 8.3 µM | AID 720508, 2013 | Fibrinogen beta chain (Homo sapiens), P02675 | 370,000 tested, 0.13% active;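 active means inhibition above the mean of compounds falling within the control limits plus 3 SD of them, cut at about 14% in these data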
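assay system = human clot-derived fibrin DD(E) complex | quantity = Fibrin-DD(E) at 2 µM final | timing = 10 min preincubation, 3 h with tracer, room temperature | signal = fluorescence polarization | measure = percent inhibition | benchmarks = high control wells with 10 µM unlabelled Aha-Tn7 peptide (full inhibition) | replicates = singlicate testing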
proKLK7 act: proKLK7 zymogen activators, primary screen, biochemical, fluorescence intensity; purified proKLK7, EDANS-DABCYL substrate fluorescence; 100% is mature enzyme control, 0% vehicle; AID 652039, 2013; Kallikrein-7 (Homo sapiens), P49862; activation, % at 7 µM; 370,000 tested, 0.9% active;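 active means activation above the mean of all tested compounds plus 3 SD, computed per campaign excluding outliers beyond control limits, cut at about 13% in these data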
CRFBP-R2 agonist: agonists of CRF-BP/CRF-R2 complex, primary screen, cell-based, HEK293, calcium dye fluorescence, uHTS. CRF-binding protein / CRF receptor 2 complex (human). 350,000 tested, 0.46% active. activation, % at 13.2 µM. AID 588473, 2011. calcium dye fluorescence (FLIPR); percent of saturating CRF peptide response;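 active means activation of at least 50%, plus an integration ratio under a set limit after plate pattern correction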
CRFR2-BP antag: antagonists of CRF-BP/CRF-R2 complex, primary screen, cell-based, HEK293, calcium dye fluorescence, uHTS; CRF-induced calcium fluorescence; inhibition, % at 11.8 µM; AID 588475, 2011; 350,000 tested, 0.59% active;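 active means inhibition of the ligand-induced calcium signal above about 50% at the single tested concentration, limit read from the data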
proKLK7 act conf: proKLK7 zymogen activators, confirmation, biochemical, fluorescence intensity, triplicate. shares compounds with proKLK7 act. activation, % at 7 µM. purified proKLK7, EDANS-DABCYL substrate fluorescence; scaled: vehicle 0, mature enzyme 100. 3,200 tested, 68% active. AID 686949, 2013;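 active means activation, as change over the incubation, above the mean of all tested compounds plus 3 SD, cut at about 13% in these data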
EDANS-DABCYL int: EDANS-DABCYL substrate optical interference, artefact control for kallikrein-7 zymogen activator project, biochemical, fluorescence intensity, high throughput; shares compounds with proKLK7 act; no enzyme, 4 h; solvent 0%, active enzyme control 100%; activation, % at 7 µM; 3,200 tested, 80% active;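 active means activation above the all-compound mean plus 3 SD, ignoring values outside control-based bounds, cut at about 4.8% in these data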;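 further: value is the 4 h activation minus the activation read at time zero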
K7 EDANS ctr: counter-screen for kallikrein-7 activators: EDANS-DABCYL interference, dose response; shares compounds with proKLK7 act; EDANS-DABCYL peptide fluorescence interference, no enzyme; EC50, µM; 250 tested, 20% active; AID 720493;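 active means compounds that raise the fluorescence signal in this interference counterscreen, with EC50 at or below 10 µM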;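 further: intact quenched peptide substrate alone read at 355 nm excitation and 520 nm emission; signal is fluorescence gain from T0 to T4 after four hours at room temperature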
Large screens that a line does not name were inactive (follow-up assays come after a bar, where shown).

COc1ccc(OC)c(/C=N/NC(=O)CC(=O)NC2CCCCC2)c1	proKLK7 act 28.6 | proKLK7 act conf inactive | EDANS-DABCYL int 22.7
COc1cc(NC(=O)CSc2nc(C)cc(=O)[nH]2)cc(OC)c1	none (no result: CendR NRP1 mod, CRFBP-R2 agonist, CRFR2-BP antag)
Cc1nnc(N2C(=O)C(O)=C(C(=O)c3ccco3)C2c2ccc(F)cc2)s1 (stereo not drawn)	none
COc1ccc(N2C(=O)CSC23C(=O)N2CCCc4cccc3c42)cc1 (stereo not drawn)	none
COC(=O)c1ccc(C2/C(=C(\O)c3cccc(OC)c3)C(=O)C(=O)N2CCCN(C)C)cc1 (stereo not drawn)	none
COc1ccc(/C=C2\CC3(OC(=O)C4CCCC4)CCCN2C3)cc1 (stereo not drawn)	none (no result: CendR NRP1 mod, CRFBP-R2 agonist, CRFR2-BP antag)
COC(=O)c1ccc(Oc2c(C)oc3c(CN4CCN(C)CC4)c(O)ccc3c2=O)cc1	proKLK7 act 65 | proKLK7 act conf 79 | EDANS-DABCYL int 73
COc1ccc(OC)c(/C=N/NC(=O)CC2C(=O)NN=C2C)c1 (stereo not drawn)	proKLK7 act 77.4 | proKLK7 act conf 44.6 | EDANS-DABCYL int 39.4
CNC(=S)NNC(=O)c1sc2cc(C(F)(F)F)cnc2c1-c1ccccn1	CendR NRP1 mod 23.1
Cc1cc(N2CCN(S(=O)(=O)c3ccc(Cl)cc3)CC2)c2ccccc2n1	CRFR2-BP antag 62.4
COC(=O)[C@]12C[C@H](CC(=O)NCc3cccc(C(F)(F)F)c3)C(=O)N(Cc3ccc4c(c3)OCO4)C1=C[C@H](C(C)C)O[C@@H]2C1CC1	none (no result: CendR NRP1 mod, CRFBP-R2 agonist, CRFR2-BP antag)
S=c1[nH]nc2ccc3ccccc3n12	none (no result: CRFBP-R2 agonist, CRFR2-BP antag)
COc1ccc(NC(=O)CCN2CCCCC2)cc1	none
O=C(O)c1cc2cccc(S(=O)(=O)N3CCOCC3)c2cc1O	proKLK7 act 14 | proKLK7 act conf 70 | EDANS-DABCYL int 72
CCc1c(-c2ccccc2)nc2nc(C)c(C)nn12	proKLK7 act 15 | proKLK7 act conf inactive | EDANS-DABCYL int inactive
COC(=O)[C@]12C[C@H](CC(=O)N3CCN(C(=O)C4CC4)CC3)C(=O)N(Cc3ccc4c(c3)OCO4)C1=C[C@H](C(C)C)O[C@@H]2C1CC1	none (no result: CendR NRP1 mod, CRFBP-R2 agonist, CRFR2-BP antag)
O=C(NC1CCCCN(Cc2cccc(Cl)c2)C1=O)c1cccc2nsnc12 (stereo not drawn)	none (no result: CendR NRP1 mod, CRFBP-R2 agonist, CRFR2-BP antag)
CCCCc1cc(=O)oc2c(CN3CCCC3)c(O)c(Cl)cc12	proKLK7 act 63.3 | proKLK7 act conf 70.9 | EDANS-DABCYL int 82.4
Cc1ccc(C)c(-c2nc3ccc(N)cc3[nH]2)c1	none
Cc1nc2ccc(-c3nc4ccc(N)cc4[nH]3)cc2[nH]1	proKLK7 act 37 | proKLK7 act conf 69 | EDANS-DABCYL int 66
COc1cccc(Oc2c(C)oc3c(CN4CCCCC4)c(O)ccc3c2=O)c1	proKLK7 act 61 | proKLK7 act conf 61 | EDANS-DABCYL int 71
COc1ccc(OC)c(/C=N/NC(=O)C(=O)N2CCCC2)c1	proKLK7 act 59.1 | proKLK7 act conf 47.9 | EDANS-DABCYL int 46.2
